This is a sample that favours compounds with a hit; in the whole collection about 3.5% have one here.
RGS4 pot = RGS4 potentiation or activation | HEK293 M3R/inducible RGS4, carbachol calcium flux Fluo4; hits give low values | B-score at 10 µM | actives 0.92% (n = 310,000);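 active = B-score of the integrated calcium signal more than 4 SD below the library mean, with starting fluorescence not abnormally high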;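 also: negative B-score means reduced calcium response which marks RGS4 activation or potentiation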
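Reagent: ECmax carbachol challenge; Test system: M3R-expressing HEK293 line, RGS4 induced by doxycycline; Schedule: overnight RGS4 induction, 30 min dye load 37 °C, 20 min compound RT; Detection: calcium dye Fluo4 fluorescence; Read-out: Agonist-evoked peak-minus-minimum fluorescence over baseline, integrated ratio, B score.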
MrgX1 antagonist = human MrgX1 receptor antagonism, primary screen; actives 1.3% (n = 310,000); MRGX1-HEK293 calcium flux, Fluo-4, BAM8-22 antagonism; hits give low values; B-score at 10 µM;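 active = calcium-response B-score plate-corrected more than 3 library SD below zero, starting fluorescence within 5 deviations, no agonist response on first addition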;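 also: peak minus trough fluorescence over baseline after final BAM8-22 challenge near maximal dose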
Target sequence (Q96LB2 whole entry, looked up): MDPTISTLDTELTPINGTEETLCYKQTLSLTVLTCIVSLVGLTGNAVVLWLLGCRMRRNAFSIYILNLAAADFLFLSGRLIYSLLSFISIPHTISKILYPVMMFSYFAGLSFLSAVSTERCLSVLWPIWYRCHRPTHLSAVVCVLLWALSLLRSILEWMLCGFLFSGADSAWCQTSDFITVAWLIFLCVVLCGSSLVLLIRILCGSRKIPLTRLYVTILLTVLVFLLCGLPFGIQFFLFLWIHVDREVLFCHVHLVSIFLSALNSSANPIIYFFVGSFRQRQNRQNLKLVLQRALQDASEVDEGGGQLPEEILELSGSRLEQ
MrgX1 agonist = agonists of human MrgX1 receptor. actives 0.44% (n = 310,000). AID 588627. B-score at 10 µM. MrgX1-HEK293 cells, Fluo-4 calcium fluorescence, agonist mode; hits give high values;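 active = calcium response B-score plate-corrected fluorescence ratio at least 3 library SD, with starting fluorescence B-score inside 5 SD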
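Material: MrgX1-expressing HEK293 cells / Dosing: compound as first of three additions / Incubation: overnight seeding, then 1 h dark dye loading / Signal: Fluo-4 NW calcium fluorescence / Evaluation: B-scored fluorescence response ratio / Benchmarks: positive and negative control wells on each plate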
RGS4 inh = inhibitors of human RGS4. AID 463165. actives 0.45% (n = 310,000). P49798. HEK293 M3R/RGS4 inducible, Fluo-4 calcium flux; hits give high values; triggered by carbachol at its EC20. B-score at 10 µM;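 active = B-score, a plate-corrected calcium signal, over three deviations above library mean, with baseline fluorescence within five deviations of library mean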;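 also: RGS4 expression induced by doxycycline in cells with stable M3 receptor; B-score is computed from the integrated fluorescence ratio over baseline after carbachol; higher B-score means a larger calcium signal and so more RGS4 inhibition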
Target sequence (P49798 whole entry, looked up): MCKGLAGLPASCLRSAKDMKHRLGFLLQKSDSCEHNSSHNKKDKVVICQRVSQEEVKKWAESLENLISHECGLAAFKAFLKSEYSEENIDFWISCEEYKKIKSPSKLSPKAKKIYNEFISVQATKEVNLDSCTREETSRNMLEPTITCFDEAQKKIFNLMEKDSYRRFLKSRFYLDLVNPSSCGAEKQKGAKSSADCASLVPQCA
MrgX1 PAM = human MrgX1 positive allosteric modulation, primary screen; Q96LB2; MrgX1-HEK293, Fluo-4 calcium flux, FDSS; hits give high values; B-score at 10 µM; actives 0.63% (n = 310,000);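 active = plate-corrected calcium response at least 3 library SD above typical, normal starting fluorescence, not activating the receptor alone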;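 also: compound read alongside a low EC10 to EC30 dose of BAM8-22 agonist; peak minus trough fluorescence over baseline measured at the second addition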
RGS4 inh valid = validation of RGS4 inhibitors; shares compounds with RGS4 inh; HEK293 M3R/RGS4, carbachol calcium Fluo-4 fluorescence; carbachol added at its EC20; 0 = buffer wells, 100 = carbachol control; calcium response, % at 10 µM; actives 65% (n = 1,700);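 active = duplicate-averaged calcium response above the buffer-only control mean plus 5 SD of those controls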;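 also: integrated fluorescence ratio F max minus min over baseline F0; higher response in RGS4-induced cells means RGS4 inhibition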
M3R Ca ctr = checks RGS4 inhibitor effects in non-induced HEK293 M3R cells | actives 20% (n = 1,900) | carbachol calcium Fluo-4; submaximal (EC20) carbachol stimulus; buffer wells 0%, carbachol control wells 100% | shares compounds with RGS4 inh | activity (percent), % at 10 µM | AID 493000; call rule not given here;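 also: RGS4 induction absent so cells express M3R without RGS4; higher means more calcium signal and flags a non-specific hit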
M3R basal Ca ctr = second RGS4 inhibitor counter-screen in uninduced cells lacking carbachol. HEK293 M3R/RGS4 non-induced, Fluo-4 calcium, no carbachol; normalised: buffer wells 0%, carbachol wells 100%. shares compounds with RGS4 inh. actives 22% (n = 1,900). calcium response (agonist-mode artifact), % at 10 µM. AID 493001;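 active = duplicate-averaged calcium rise in uninduced cells above buffer wells' mean plus 5 SD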
* = called active by the depositor; i = inactive; nt = not tested or not shown.

SMILES | RGS4 pot | MrgX1 antagonist | MrgX1 agonist | RGS4 inh | MrgX1 PAM | RGS4 inh valid | M3R Ca ctr | M3R basal Ca ctr
CCOC(=O)N1CCN(C(=O)c2cc3cc(OC)c(OC)cc3[nH]2)CC1 | i | i | i | i | i | nt | nt | nt
S=c1[nH]nc(-c2ccccn2)n1/N=C/c1c(Cl)cccc1Cl | i | i | i | i | i | nt | nt | nt
Cc1cc(N2CCCCC2)n2ncc(-c3ccc(Cl)cc3)c2n1 | i | i | i | i | i | nt | nt | nt
COCCNC(=S)N(CCO)Cc1cc2cc3c(cc2[nH]c1=O)OCO3 | i | i | i | i | i | i | i | i
COc1ccc(Cc2nnc(SCC(=O)Nc3ccccc3)[nH]c2=O)cc1 | i | i | i | i | i | nt | nt | nt
CCN(c1ccc(NC(=O)c2cccc(S(=O)(=O)N3CCN(C)CC3)c2)cc1)C(C)C | i | i | i | i | i | nt | nt | nt
S=C(NCCc1ccccn1)Nc1ccc(Cl)c(Cl)c1 | i | i | i | i | i | nt | nt | nt
Cc1ccc(-n2nc(C)c3c2OC(N)=C(C#N)C3c2ccncc2)cc1 (stereo not given) | i | i | i | i | i | nt | nt | nt
OCC1OC(Oc2c[nH]c3ccccc23)C(O)C(O)C1O (stereo not given) | i | i | i | i | i | nt | nt | nt
CCCCc1nc2n[nH]c(N)c2c2c1CSC(C)(C)C2 | i | i | i | 4.7* | i | i | i | i
Cc1ccc2nc(Cl)c(/C=C/C(=O)c3ccco3)cc2c1 | i | i | i | i | i | i | 50%* | i
Clc1ccc(Sc2cc(Cl)c(-c3ccccc3)nn2)cc1 | i | i | i | i | i | nt | nt | nt
Cc1ccc(N=C2NC(=O)/C(=C/c3cccnc3)S2)c(C)c1 | i | i | i | 7.9* | i | 20%* | i | i
CN(C)c1ccc(C(CNS(=O)(=O)c2ccc3ccccc3c2)N2CCOCC2)cc1 (stereo not given) | i | i | i | 5.2* | i | 5.0%* | i | i
O=C(CCl)Nc1nc(-c2ccco2)c(-c2ccco2)s1 | i | i | i | 5.8* | i | i | i | i
Cc1cc(C)n2nc3ccccc3c2n1 | i | i | i | i | i | nt | nt | nt
COc1cc(OC)cc(C(=O)NCCc2ccc(OC)c(OC)c2)c1 | i | i | i | i | i | nt | nt | nt
COc1ccccc1CC(NC(C)=O)C(=O)NC1CCN(S(=O)(=O)c2ccc(NC(C)=O)cc2)CC1 (stereo not given) | i | i | i | i | i | i | i | i
CC(C)(C)c1ccc(/C=C(\c2nc3ccccc3[nH]2)S(=O)(=O)c2ccccc2)cc1 | i | i | i | i | i | i | i | i
CC(=O)SC(C[N+](=O)[O-])c1cn(C(C)=O)c2ccccc12 (stereo not given) | i | i | 39* | 16* | i | 63%* | 29%* | 34%*
Cc1[nH]n(-c2ncc(-c3ccc(Cl)cc3)s2)c(=O)c1C(c1ccc(Cl)cc1)C(C#N)C#N (stereo not given) | i | i | i | 18* | i | 30%* | i | 48%*
O=C(Nc1ccccc1C(=O)Nc1ccncc1)c1ccccc1 | i | i | i | i | i | nt | nt | nt
CCOC(=O)c1ccc(N2C(=O)c3n[nH]c(-c4ccco4)c3C2c2cccc([N+](=O)[O-])c2)cc1 (stereo not given) | i | i | i | 6.7* | i | i | i | i
CCCCN(C(=O)c1cc(=O)[nH]c2ccccc12)c1c(N)n(CCCC)c(=O)[nH]c1=O | i | i | i | i | i | nt | nt | nt
CCC1(CC)Cc2ccccc2C(=O)N1 | i | i | i | i | i | nt | nt | nt
SMILES | RGS4 pot | MrgX1 antagonist | MrgX1 agonist | RGS4 inh | MrgX1 PAM | RGS4 inh valid | M3R Ca ctr | M3R basal Ca ctr
Brc1cccc(-c2nnc3n2CCCCC3)c1 | i | i | i | i | i | nt | nt | nt
COc1ccc(NC2=C(Cl)C(=O)N(c3ccccc3)C2=O)c(OC)c1 | i | i | i | i | i | nt | nt | nt
CCOc1cc(/C=N/N=C(N)N)ccc1OCc1ccc(Cl)cc1 | i | i | i | i | i | nt | nt | nt
COc1cccc(C(=O)NCCNC(=O)c2ccco2)c1 | i | i | i | i | i | nt | nt | nt
COc1cc2c(cc1OC)-c1cc(Nc3ccccc3)nc(=O)n1CC2 | i | i | i | i | i | nt | i | 93%*
CC1=NN(c2ccccc2)C(=O)/C1=C/C=C/c1ccccc1 | i | i | i | i | i | nt | nt | nt
O=C1NN(c2cccc(Br)c2)C(=O)/C1=C\c1ccccc1 | i | i | i | 18* | i | 16%* | 32%* | 14%*
Oc1ccc(Cl)cc1C=NCCc1ccccc1 | i | i | i | 5* | i | 22%* | 35%* | 11%*
Cc1ccccc1Oc1ccc(NC(=O)C2CC=CCC2C(=O)O)cc1 (stereo not given) | i | i | i | i | i | nt | nt | nt
CCCC1(C)Nc2ccccc2-c2nc3ccccc3n21 (stereo not given) | i | i | i | i | i | nt | nt | nt
CCOC(=O)/C(C#N)=C/c1cn(CCC(=O)O)nc1-c1cccc(Cl)c1 | i | i | i | 4.7* | i | i | i | i
O=C(NCc1ccc2c(c1)OCO2)c1ccc(S(=O)(=O)N2CCOCC2)cc1 | i | i | i | i | i | nt | nt | nt
O=C(CCC(=O)N1CCN(c2ccc(O)cc2)CC1)c1ccc(Br)cc1 | i | i | i | i | i | nt | nt | nt
COc1ccc(C(=O)CCN2CCCCCC2)cc1 | i | i | 39* | 11* | i | i | i | 28%*
